DENV2 CPE – protects cells from dengue virus 2 cytopathic effect; 350,000 tested, 1.7% active; CPE inhibition, % at 9.99 µM; DENV2-infected cells, cytopathic effect rescue, plate reader; AID 651640; in the data active means CPE inhibition above about 20%, passing the limit was not always enough; tested in BHK-21 cells;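 further: 0% = median of neutral control wells and 100% = median of positive control wells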
E-selectin induc – E-selectin induction on HUVECs | P16581 | 260,000 tested, 0.37% active | activation, % at 7.58 µM | AID 686992 | HUVEC E-selectin immunofluorescence imaging; normalized: neutral wells 0, TNF-alpha wells 100;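 active means mean E-selectin-positive cell signal at least 10% of the positive control, reached in at least 60% of replicates, without over 20% cell loss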
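Test system: HUVEC; input: 3,000 HUVEC/well; measured by: immunofluorescence imaging; read-out: % PE-positive cells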
SIRT5 inh – inhibitors of human sirtuin-5 desuccinylase | Q9NXA8 | Purified SirT5, succinyl-peptide AMC, trypsin-coupled fluorescence | inhibition, % at 15 µM | 330,000 tested, 1.1% active | AID 652115; in the data active means inhibition above about 15%
Target sequence (Q9NXA8 whole entry, looked up): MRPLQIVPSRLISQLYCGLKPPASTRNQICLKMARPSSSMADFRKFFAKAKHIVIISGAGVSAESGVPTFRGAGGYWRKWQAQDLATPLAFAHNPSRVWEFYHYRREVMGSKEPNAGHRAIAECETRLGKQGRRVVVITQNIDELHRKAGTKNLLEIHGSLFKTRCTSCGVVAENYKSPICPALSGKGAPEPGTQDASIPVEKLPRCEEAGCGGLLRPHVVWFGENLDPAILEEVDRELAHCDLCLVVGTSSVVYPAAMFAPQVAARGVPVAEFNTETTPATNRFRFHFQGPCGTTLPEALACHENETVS
Starred values were filed as active, the others as inactive; u = inconclusive; x = no result shown. Rows were chosen to be rich in hits. Some 2.9% of all compounds tested hit in one or more screens of this group.

SMILES	DENV2 CPE	E-selectin induc	SIRT5 inh
N#CCSc1nc2ccccc2c(=O)n1CCCC(=O)NCc1ccco1	x	1	1
Cc1ccc(CNc2ncnc3cc(Cl)ccc23)cc1	-1	0	-3
CNC[C@H]1OCc2ccccc2-c2ccccc2C(=O)N([C@H](C)CO)C[C@@H]1C	0	0	0
CCc1nc(=O)c(-c2ccccc2)c(C)n1-c1ccccc1	7	43*	0
CSC(SC)=C(C#N)C(=O)c1ccccc1	u	0	0
COc1ccc(C(=O)Nc2cccc3cccnc23)cc1OC	0	x	20*
O=c1cc2oc3cc(O)c(O)cc3c(-c3ccccc3[N+](=O)[O-])c-2cc1O	6	0	16*
CCN(C(=O)CCc1ccccc1)C1CCCCC1	-3	1	-5
C[C@@H]1CN([C@@H](C)CO)S(=O)(=O)c2ccc(C3=CCCCC3)cc2O[C@@H]1CN(C)S(=O)(=O)c1ccc(F)cc1	-5	0	22*
O=C(C[C@H]1C[C@H]2c3cc(NC(=O)NC4CCCC4)ccc3O[C@H]2[C@@H](CO)O1)NC1CCCC1	-5	-1	-9
COc1ccc(CN2C[C@H](O)COC[C@H]3O[C@H](CC(=O)N4CCc5ccccc5C4)CC[C@@H]32)cc1	-1	0	-2
C[C@@H](NC(=O)c1ncn(C)c1C(=O)N[C@H](C)c1ccccc1)c1ccccc1	90*	0	0
CC(C)(C)NC(=O)C(c1cccc2ccccc12)n1c(=O)c(-c2ccccc2)nc2ccccc21 (centres undefined)	27*	0	0
O=C(O)C1=C[C@@H](C2CCCCC2)C[C@@H](OCc2ccc(CO)cc2)O1	u	0	x
COC(=O)[C@@]1(Cc2ccc(F)cc2)[C@H]2c3cc(C(=O)N4CCCC4)n(Cc4cc(F)cc5c4OCOC5)c3C[C@H]2CN1C(=O)c1ccccc1	-6	-7	22*
COC(=O)[C@]12CCCCC=C1N(Cc1ccco1)C(=O)[C@H](CC(=O)N1CCC(c3ccccc3)CC1)C2	1	0	1
COc1ccc(C(CNC(=O)C(Cc2ccccc2)NC(N)=O)N(C)C)cc1 (centres undefined)	1	0	-1
COCCN(CCOC)Cc1c(C)[nH]c2c(C)c(C)ccc2c1=O	2	x	4
Cc1ccc(OCCNS(=O)(=O)c2cccs2)cc1	x	0	x
Cc1ccccc1NC(=O)c1ccc2c(c1)CCN2S(C)(=O)=O	-2	0	-5
CC(=O)N/C(=C/c1ccc(OS(=O)(=O)c2ccc(C)cc2)cc1)C(=O)Nc1ccc(C(=O)O)cc1	7	1	1
O=C(C[C@H]1CC[C@H](NC(=O)C2CC2)[C@H](CO)O1)NC1CCC1	0	0	-2
O=C(Nc1ccc(F)cc1)c1cccc(C(=O)Nc2ccc(F)cc2)c1	-2	0	-4
C=CCN1C(=O)c2ccc(C(=O)OCC(=O)Nc3ccccc3OC)cc2C1=O	2	5	-4
O=C(CCl)NN1C(=O)NC2(CCCCC2)C1=O	1	0	-3
SMILES	DENV2 CPE	E-selectin induc	SIRT5 inh
COc1ccc(CN2[C@H](CO)[C@H]3c4ccccc4N(C(=O)Nc4ccc(F)cc4)C[C@H]32)cc1	22*	0	-1
CO[C@H]1CN(C)C(=O)c2cc(NC(C)=O)ccc2OC[C@H](C)N(C(=O)CN(C)C)C[C@H]1C	44*	0	-1
Cc1ncoc1C(=O)N1CCCC(C(=O)c2ccc(-c3ccccc3)c(F)c2)C1 (centres undefined)	17	2	1
C[C@@H]1CN([C@H](C)CO)S(=O)(=O)c2ccc(C#CC(C)(C)O)cc2O[C@@H]1CN(C)C(=O)C1CCCCC1	20*	1	-1
O=C(C[C@@H]1C[C@H]2c3cc(NC(=O)Nc4ccccc4F)ccc3O[C@H]2[C@H](CO)O1)NC1CCCC1	-11	0	0
COc1ccc(NC(=O)CSc2nnc3ccc(-c4cccnc4)nn23)cc1	-5	1	2
